Source: PubChem
Hits are enriched below; roughly 1.2% of the tested compounds scored in any of these assays.
Diaphorase act = diaphorase activation or chemical reduction counter-screen | AID 1229 | actives 0.005% (n = 190,000) | activation factor at 20 µM | Diaphorase/resazurin coupled assay, resorufin fluorescence, 16 min; stronger effect = higher value; 1 = vehicle wells, 0 = NADH-free wells;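 active means diaphorase activity raised at least twofold by the compound at 20 µM; inactive means activation factor below 2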
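Material: Purified diaphorase enzyme from Clostridium kluyveri | Buffer or medium: 50 mM HEPES pH 7.4 with 4.542 mM MgCl2, 0.005% Tween 20 | Times: 16 min enzyme reaction, ambient temperature | Signal: Red resorufin fluorescence at 544/590 nm excitation/emission | Measure: Increased resorufin signal from activators or reducing compounds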
Efa HMGR inh = blocks class II HMG-CoA reductase of Enterococcus faecalis. purified E. faecalis HMGR, NADPH absorbance 340 nm kinetic. inhibition, % at 10 µM. actives 0.41% (n = 190,000);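 active means inhibition above a set limit, the median over all tested compounds plus 3 SD, cut at about 9.5% in these data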;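 further: enzyme runs in reverse so mevalonate oxidation gives rising NADPH absorbance; 0% = complete reaction with DMSO and 100% = background rate lacking mevalonate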
p47phox inh = blocks human p47phox regulatory protein of NADPH oxidases; P14598; p47phox/p22phox peptide binding, fluorescence polarization, 2 h; inhibition, % at 24.7 µM; actives 0.53% (n = 220,000); AID 1274;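 active means inhibition above about 30%, limit read from the data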;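 further: 0% = p47phox with labelled peptide and 100% = labelled peptide alone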
DTT redox prof = compounds producing H2O2 with reducing agent – biochemical, NIH compound library profiling, artefact control for MLSCN library redox annotation, primary screen; AID 878; activation, % at 10 µM; DTT-dependent redox cycling H2O2, phenol red/HRP absorbance; 100% = 100 µM peroxide control, 0% = buffer; actives 0.03% (n = 200,000);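 active means activation of at least 50% relative to the plate's high and low controls in the primary single-dose screen; inactive means activation below 50%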;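 further: compound incubated with DTT at 0.8 mM final as the reducing agent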
PMI act = activators of human phosphomannose isomerase | P34949 | actives 0.005% (n = 190,000) | activation factor at 20 µM | purified human PMI, coupled resazurin fluorescence, 20 min; stronger effect = higher value; 1 = vehicle control, 0 substrate-free wells;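 active means activation factor of 2 or more at 20 µM, relative to plate controls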
Target sequence (P34949 whole entry, looked up): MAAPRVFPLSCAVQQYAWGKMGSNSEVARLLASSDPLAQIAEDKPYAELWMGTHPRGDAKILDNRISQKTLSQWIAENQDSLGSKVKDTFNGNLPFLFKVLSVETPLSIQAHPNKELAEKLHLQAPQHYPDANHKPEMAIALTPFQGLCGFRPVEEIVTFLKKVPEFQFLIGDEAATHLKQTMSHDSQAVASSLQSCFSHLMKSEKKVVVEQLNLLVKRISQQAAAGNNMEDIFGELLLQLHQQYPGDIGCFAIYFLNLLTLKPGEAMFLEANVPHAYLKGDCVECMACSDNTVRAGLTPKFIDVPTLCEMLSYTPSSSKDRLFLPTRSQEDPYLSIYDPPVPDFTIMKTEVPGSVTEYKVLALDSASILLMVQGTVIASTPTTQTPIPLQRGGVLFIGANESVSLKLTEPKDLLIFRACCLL
PMI act satM6P = PMI (human) activation, high substrate. actives 0.34% (n = 190,000). activation factor at 20 µM. P34949. coupled PMI enzyme assay, resazurin fluorescence, 20 min; stronger effect = higher value; 1 = untreated enzyme, 0 = substrate-free blank;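 active means activation factor of 2 or more at 20 µM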
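assay system = human phosphomannose isomerase with PGI, G6PDH, diaphorase coupling enzymes | quantity = 15 ng/mL PMI | incubation = enzyme reaction with compound 20 min at room temperature | medium = HEPES pH 7.4 buffer with MgCl2 and Tween-20 | compound dosing = one concentration, 20 µM, in 1% DMSO | measured by = Diaphorase-driven resazurin-to-resorufin fluorescence, excitation 544, emission 590 nm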
Starred values were filed as active, the others as inactive; / = no result given; ! = not active in a repeat.

SMILES | Diaphorase act | Efa HMGR inh | p47phox inh | DTT redox prof | PMI act | PMI act satM6P
O=C(OCc1cncs1)c1cccs1 | 0.9 | 2 | -10 | -1 | 0.9 | 0.8
CN1C(=O)N(C)C2(c3ccccc3)NC(=O)NC12c1ccccc1 (stereo not given) | 0.9 | -5 | -8 | 1 | 1.1 | 1
Clc1ccc2nncn2n1 | 0.9 | -5 | 13 | 0 | 1 | 1
COc1cc(/C=N/N=C/c2c[nH]c(=O)c(C#N)c2Nc2ccccc2)ccc1O | / | / | 6 | / | / | /
CC1CCN(C(=O)c2ccc(CNc3c(N4CCCC4)c(=O)c3=O)cc2)CC1 | / | / | 3 | / | / | /
CCOC(=O)/C=C/C(=O)OCC(=O)Nc1ccc(C)cc1 | 1 | 11* | -1 | 0 | 1 | 1
CCO[C@@H]1OC(C(=O)Nc2ccccc2)=C[C@H](c2ccc(C(F)(F)F)cc2)[C@H]1CCCO | 0.6 | 12* | -4 | -2 | 0.8 | 0.8
CCC1S/C(=N/C(=O)NC2CCCCC2)NC1=O (stereo not given) | 1 | 10* | -15 | 1 | 1.1 | 1
Cc1ccc(NC(=S)Nc2ccc(F)cc2)c(C)c1 | 1 | -7 | -5 | -1 | 1 | 1.1
CCOC(=O)c1cnc2ccc(C(=O)OC)cc2c1Nc1cccc(C(=O)O)c1 | 1 | -8 | 42* | -1 | 1.1 | 1.1
Cc1cc(C(=O)N2CCC(C(=O)O)CC2)c(C)o1 | / | / | -2 | / | / | /
c1ccc(N2OCC3Cn4c(nc5ccccc54)C32)cc1 (stereo not given) | / | / | 18 | / | / | /
CCOC(=O)C(CC)n1cnc2c(nnn2-c2ccc(OC)cc2)c1=O (stereo not given) | 0.9 | 27* | -11 | 0 | 1 | 1
Cc1ccc(OCC(=O)Nc2sc3c(c2C#N)CC(C)(C)NC3(C)C)cc1 | 0.9 | -1 | -8 | -1 | 0.9 | 0.9
Cc1cccc(S(=O)(=O)Nc2ccc(-c3cn4ccccc4n3)cc2)c1 | 0.8 | 14* | -20 | 0 | 0.9 | 0.9
Cc1cccc(NNC(N)=S)c1C | 0.7 | 10* | 0 | 2 | 1.3 | 1.2
O=C(CCN1C(=O)c2cccc3cccc(c23)C1=O)NCc1ccco1 | 0.8 | -5 | -5 | 0 | 1 | 1
S=c1[nH]c(-c2ccccc2)cs1 | 0.8 | 2 | 2 | 1 | 1.6 | 2.1*
CCOC(=O)N/N=C\c1ccc([N+](=O)[O-])s1 | 1 | 11* | 1 | 0 | 1.5 | 1.2
CCOC(=O)C1=C(C)NC(=O)NC1c1ccc(OCC(=O)Nc2ccccc2)c(OC)c1 (stereo not given) | 0.8 | -1 | -14 | 0 | 0.9 | 0.8
CC/C(=N/Nc1ccccc1)c1cnnc(-c2ccccc2)n1 | 1.1 | 2 | -3 | -1 | 1.9 | 2.9*
Cc1ccc(-c2cc(C(=O)O)n(-c3ccc(S(N)(=O)=O)cc3)n2)cc1 | 1.1 | 16* | -1 | 0 | 1.2 | 1.2
Fc1ccc(-c2csc(=S)[nH]2)cc1 | 0.8 | -3 | -5 | 0 | 1.6 | 2.4*
COc1ccc(-c2csc(NC(=O)C3=NN(c4ccccc4)C(=O)CC3)n2)cc1 | 0.9 | -1 | -26 | 0 | 0.9 | 0.9
O=C(COC(=O)CCc1nc2ccccc2c(=O)[nH]1)NC1CCS(=O)(=O)C1 (stereo not given) | 0.9 | 3 | -9 | 0 | 0.9 | 1
SMILES | Diaphorase act | Efa HMGR inh | p47phox inh | DTT redox prof | PMI act | PMI act satM6P
CCOC(=O)c1c(C)nc2sc3c(=O)n(-c4ccc(C(C)=O)cc4)nnc3c2c1-c1ccc(Cl)cc1 | 0.8 | -1 | 60* | -4 | 0.9 | 0.9
O=C(NNc1cc(N2CCOCC2)nc(N2CCOCC2)n1)c1ccc([N+](=O)[O-])cc1 | 0.6 | -6 | 49* | -1 | 0.6 | 0.4
CCOC(=O)c1ccc(NC(=S)N2CCSC2c2ccc(Br)cc2)cc1 (stereo not given) | 0.8 | 1 | -12 | 0 | 0.9 | 1
CC(=O)N1CSCC1C(=O)NNS(=O)(=O)c1cccc(C(F)(F)F)c1 (stereo not given) | / | / | -4 | / | / | /
O=C(Oc1ccc(/C=N/Nc2ccccc2)cc1)c1ccccc1 | 1.1 | -6 | -9 | -6 | 1.5 | 2.3*
O=[N+]([O-])c1ccc2[nH]nc(-c3ccccc3)c2c1 | 0.8 | 9.8* | -10 | 0 | 0.9 | 0.9
CCc1ccc(S(=O)(=O)/N=C2/C=C(Sc3ncn[nH]3)C(=O)c3ccccc32)cc1 | 0.5 | 9 | 55* | 25 | 0 | 0.1
CCOc1ccc(OCC)c(NC(=O)CSc2nnc(-c3cccnc3)o2)c1 | 0.9 | -1 | -5 | 3 | 0.8 | 0.9
CCOC(=O)CSc1nnc(Cn2nnc3ccccc32)n1-c1ccc(F)cc1 | / | / | -4 | / | / | /
CCOc1ccc(-c2cc(CCCC(=O)NCc3ccco3)no2)cc1 | 0.9 | 5 | 33* | 0 | 1 | 1
CCOC(=O)c1ccc2[nH]c3c(c2c1)CCCC3O (stereo not given) | 0.9 | -8 | 48* | 0 | 1 | 1
Oc1ccccc1/C=N/Nc1ccccc1 | 0.8 | -3 | 5 | 0 | 1.6 | 2.3*
Cc1ccc(NC(=O)COC(=O)CSC(=S)N2CCOCC2)cc1 | 0.8 | -1 | -13 | 0 | 0.9 | 0.9
O=[N+]([O-])c1ccc(NCCNCCOc2nonc2-c2ccccc2)c([N+](=O)[O-])c1 | 1 | 0 | -10 | 0 | 0.9 | 0.9
COCc1cnc(C)nc1N | 0.9 | 0 | -1 | -1 | 1.2 | 1.1
O=C(Nc1cccc(Cl)c1)NC1CC2CCC(C1)N2Cc1cccs1 (stereo not given) | 0.9 | -8 | -10 | 0 | 1 | 0.9
CN1c2ccsc2/C(=N/NC(=O)c2c(F)cccc2F)CS1(=O)=O | 0.9 | -5 | -6 | 0 | 0.9 | 1
c1ccc(-c2nc(N3CCN(c4ccccc4)CC3)nc(-n3ccnc3)n2)cc1 | 1 | 0 | 58* | 4 | 0.9 | 1
N#C/C(=C/c1ccc(Br)s1)C(=O)NCCc1c[nH]c2ccccc12 | 0.9 | 4 | -9 | 1 | 0.9 | 1
Cc1cc(=S)c2cccc(C)c2[nH]1 | 0.9 | -6 | -5 | 11 | 1.7 | 2.7*
